For 59 molecules, inhibition results are on record in PubChem BioAssay AID1800 (The Scripps Research Institute Molecular Screening Center, 2009).

The structures appear in SMILES notation. About 1,600 (0.55%) of roughly 290,000 compounds were called active.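 How the source made its calls: active means inhibition above the mean of all tested compounds plus 3 SD, set per campaign (cut at about 35% in these data); inactive means the rest.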 Shown is part of a subset that was picked to be rich in actives.

The experiment has as its system Hepatitis C virus NS3 helicase. In words: HCV NS3 DNA unwinding blockers – biochemical, Cy5 molecular beacon fluorescence, primary screen (AID 1800). To be noted: at 10.9 µM, stronger effect = higher value. The method in brief: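 System: NS3 helicase fragment of HCV / Schedule: 1 h at 25 °C / Control set: DMSO alone as 0% and 110 µM thioflavine S as 100% / Reagent: Cy5/quencher beacon DNA duplex and ATP to start / Technique: Cy5 fluorescence / Replication: singlicate / Evaluation: % inhibition of end-to-start signal ratio versus controls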
`Nc1ccc2nc3c(=O)[nH]c(=S)[nH]c3nc2c1`: the inhibition was 80.4% (active).

On to `O=C(CNc1cccc(S(=O)(=O)N2CCCCC2)c1)Nc1ccccc1F`, for which the inhibition was -2.03% (inactive).

Regarding `Cc1cc(N2C(=O)C(O)=C(C(=O)c3ccc(C)o3)C2c2ccc(OCc3ccccc3)cc2)no1` (centres undefined), the inhibition is 87.7% (active).

Take `CCNC(=O)CC1C(=O)N(c2ccc(OC)cc2)C(=O)N1CCOC` (centres undefined): the inhibition is 1.88% (inactive).

For `COC(=O)c1c(C)[nH]c(C(=O)NCCc2ccc(S(N)(=O)=O)cc2)c1C`, the inhibition is -6.64% (inactive).

For `CN1C/C(=C/c2cccs2)C(=O)/C(=C\c2cccs2)C1`, the inhibition is 9.92% (inactive).

In the case of `COc1ccc(CN(C)C(C)C(=O)NC2CCCc3ccccc32)cc1` (centres undefined), the inhibition was -16.3% (inactive).

As for `COc1ccccc1NC(=O)Nc1nnc(Cc2ccc(F)cc2)s1`, the inhibition is -6.22% (inactive).

Consider `COc1ccc(C(=O)/C=C/c2ccc(OC3CSC3)cc2)cc1`, for which the inhibition is -2.94% (inactive).

Consider `Cc1ccc(C)c(S(=O)(=O)N2CCCOC2CNC(=O)C(=O)NC2CCCCC2)c1` (centres undefined), for which the inhibition was 8.68% (inactive).

For `CCSc1nsc(NC(=O)Nc2cccc(C(C)=O)c2)n1`, the inhibition is 38.8% (active).

For the molecule `CCOC(=O)c1c(-c2ccccc2)oc2cc(Br)c(O)c(C=O)c12`, the inhibition is 63.8% (active).

As to `Cc1nnc(SCC(=O)N/N=C/c2cn(-c3ccccc3)nc2-c2ccc(F)cc2)n1-c1ccccc1`, the inhibition was -0.42% (inactive).

Turning to `CC(=O)c1cccc(NC(=S)N2CCN(S(C)(=O)=O)CC2)c1`, the inhibition is -3.09% (inactive).

For the molecule `O=C(CN1CCN(c2ccc(O)cc2)CC1)Nc1cc(S(=O)(=O)N2CCOCC2)ccc1Cl`, the inhibition is 13.6% (inactive).

Take `CC(=O)Nc1ccc(Nc2c3ccccc3nc3ccccc23)cc1`: the inhibition is 38.4% (active).

Consider `Cc1occc1C(=O)N/N=C/c1ccc(-c2cccc([N+](=O)[O-])c2)o1`, for which the inhibition is 45.3% (active).

Take `O=C(CSc1ccc(-c2ccco2)nn1)Nc1cccc(F)c1`: the inhibition is 20.3% (inactive).

For `COC(=O)C1=C(C)N(C(C)c2ccccc2)C(=O)/C1=C\c1ccco1` (centres undefined), the inhibition is 20.9% (inactive).

`CCn1c(C)c(C)c2cc(C(=O)N3CCN(c4cccc(C)c4C)CC3)ccc21`: the inhibition was 2.52% (inactive).

On to `Fc1cccc(Cl)c1CSc1ccc(-c2ccco2)nn1`, for which the inhibition was 5.94% (inactive).

In the case of `CC(OC(=O)c1ccccc1N1C(=O)C2C3CCC(C3)C2C1=O)C(=O)c1ccccc1` (centres undefined), the inhibition was 1.1% (inactive).

On to `Cc1cccc(NC(=O)c2sc3nc4c(c(-c5ccco5)c3c2N)CCC4)c1`, for which the inhibition is 93% (active).

Turning to `COc1ccc(/C=C2\SC(=S)N(CCC(=O)Nc3cccc(C(=O)O)c3)C2=O)cc1OC`, the inhibition is 61% (active).

For `CC(=O)Nc1ccc(NC(=O)CSc2ncnc3c2cnn3Cc2ccccc2)cc1`, the inhibition is -5.31% (inactive).

As to `CC(=O)N/N=C/c1cc2c(cc1[N+](=O)[O-])OCO2`, the inhibition is 3.66% (inactive).

`CCOc1ccc(N(C(=O)c2snc(C(N)=O)c2N)C(C(=O)NCC2CCCO2)c2c[nH]c3ccccc23)cc1` (centres undefined): the inhibition is -29.3% (inactive).

As for `C=CCSc1nsc(NC(=O)Nc2cccc(C(C)=O)c2)n1`, the inhibition was -3.05% (inactive).

Consider `CCN(CC)C(=O)COc1coc(CN2CCN(Cc3ccccc3)CC2)cc1=O`, for which the inhibition was -0.99% (inactive).

In the case of `Cc1cccc(N=C2NC(=O)/C(=C/c3cn(C)c4ccccc34)S2)c1`, the inhibition was -2.21% (inactive).

With `CSc1c(SCc2ccccc2)cnn(Cc2ccccc2)c1=O`, the inhibition was 48.3% (active).

Take `CCCCOC(=O)Nc1nnc(CC(=O)NCc2ccccc2)s1`: the inhibition was 8.31% (inactive).

Turning to `COC(=O)c1cc(S(=O)(=O)N2CCN(c3cc(C)ccc3C)CC2)c[nH]1`, the inhibition was -25.3% (inactive).

On to `CCC(C)NC(=O)C1c2ccccc2C(=O)N1Cc1ccccc1` (centres undefined), for which the inhibition is -11.1% (inactive).

`COC(=O)c1ccccc1NC(=O)C1CCN(C(=O)N2CCOc3ccccc32)CC1`: the inhibition was -12.1% (inactive).

For `CN(C)c1ccnc2sc3c(=O)n(-c4ccc(Cl)cc4)cnc3c12`, the inhibition was 3.7% (inactive).

Take `CC1CN(C(=S)Nc2cccc(F)c2)CC(C)O1` (centres undefined): the inhibition is -3.8% (inactive).

As for `O=C(Nc1ccccc1C(=O)N1CCCCC1)c1ccco1`, the inhibition was 5.37% (inactive).

As to `COc1ccccc1-n1c(SCC(=O)O)nc2sc3c(c2c1=O)CCC3`, the inhibition is 5.31% (inactive).

On to `COc1cccc(NC(=O)CSc2nnc(Cc3ccc(OC)c(OC)c3)o2)c1`, for which the inhibition was -10.1% (inactive).

As for `O=C(CCC(=O)n1ncc2ccccc21)NCc1ccccc1Cl`, the inhibition was 12.6% (inactive).

For `Cc1ccc(C2=N/C(=C\c3ccc(OS(=O)(=O)c4ccc(C)cc4)cc3)C(=O)O2)cc1`, the inhibition was 40.6% (active).

On to `NC(=O)C1CCN(CC(O)CSc2ccc(F)cc2)CC1` (centres undefined), for which the inhibition was 3.59% (inactive).

As for `CS(=O)(=O)N1CCN(CC(=O)NC2CCCC2)CC1`, the inhibition is 2.51% (inactive).

On to `COc1ccc(CCn2c(=N)c(C(=O)NCC3CCCO3)cc3c(=O)n4cccc(C)c4nc32)cc1OC` (centres undefined), for which the inhibition is 0.37% (inactive).

For the molecule `COc1cc(C(=O)Nc2oc(-c3ccccc3)c(-c3ccccc3)c2C#N)cc(OC)c1OC`, the inhibition is -0.57% (inactive).

With `COCCNC(=O)Nc1ccc2nc(-c3ccco3)c(-c3ccco3)nc2c1`, the inhibition is 42.2% (active).

Take `COc1cccc(NC(=O)c2ccccc2N(Cc2ccccc2)S(C)(=O)=O)c1`: the inhibition is 0.24% (inactive).

`COc1ccc(NC(=O)CN2C(=O)CSc3ccc(S(=O)(=O)N4CCC(C)CC4)cc32)cc1`: the inhibition is -2.68% (inactive).

As for `COCn1c(C(O)c2ccccc2)cc2ccccc21` (centres undefined), the inhibition was -4.17% (inactive).

As for `CC(=O)O[C@H]1c2ccccc2-c2ccccc2[C@@H]1OC(C)=O`, the inhibition was 13.1% (inactive).

As to `Cc1ccc(C(=O)O)cc1-c1ccc(/C=C2\SC(=O)N(CC(=O)Nc3ccc4c(c3)OCO4)C2=O)o1`, the inhibition was 46.3% (active).

For the molecule `COCCNC(=O)C(c1ccc(C)cc1)N(C(=O)CCC(=O)Nc1ccccn1)c1cccc(C)c1` (centres undefined), the inhibition is -11.8% (inactive).

With `CCOc1ccc(C2C(C#N)=C(N)N(N(C)C)C3=C2C(=O)CCC3)cc1` (centres undefined), the inhibition is 6.79% (inactive).

`Cc1ccc(C(c2nnnn2CS(=O)(=O)c2ccc(C)cc2)N2CCC(C)CC2)cc1` (centres undefined): the inhibition was -6.3% (inactive).

Turning to `O=C1/C(=C\c2ccsc2)NC(=S)N1c1ccccc1`, the inhibition is 11% (inactive).

In the case of `COc1ccc(C(=O)Nc2ccccc2C(=O)NCc2ccco2)cc1`, the inhibition is -9.8% (inactive).

As to `COC(=O)c1cnn2c(C(F)(F)F)cc(-c3ccco3)nc12`, the inhibition was 18.2% (inactive).

On to `CCCCn1c(O)c(N=NC(=O)Cn2c(C(F)(F)F)nc3ccccc32)c2ccccc21`, for which the inhibition is 0.68% (inactive).
